# FGF22 binding: binders of human FGF22 protein, primary screen, FGF22 synaptogenesis inhibitor project, biophysical, thermal shift, single point. hit rate 1.5% among 340,000. recombinant FGF22 thermal shift, SYPRO orange fluorescence; percent of sucrose octasulfate shift, DMSO zero. AID 651658, 2012. activity (Tm shift, normalised), % at 9.99 µM;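 active = mean Tm shift, scaled 0 neutral to 100 positive control, at about 1.3% or above, every replicate too, limit read from the data; inconclusive = no clear call, values can overlap the other calls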
# Target sequence (Q9HCT0 whole entry, looked up): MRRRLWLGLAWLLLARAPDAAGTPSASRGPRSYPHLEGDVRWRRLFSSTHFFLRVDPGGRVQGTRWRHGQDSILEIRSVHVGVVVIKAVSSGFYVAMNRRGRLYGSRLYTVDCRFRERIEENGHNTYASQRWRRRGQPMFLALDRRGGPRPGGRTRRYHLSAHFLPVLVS
# S100A4 inh HTS: inhibitors of S100A4-myosin IIA peptide binding, primary screen, biochemical, fluorescence polarization, TAMRA-MyoIIA peptide; Protein S100-A4 (Homo sapiens), P26447; inhibition, % at 10.7 µM; hit rate 0.14% among 360,000; AID 652163, 2013;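 active = mean inhibition of at least 70% across replicates, with every replicate also reaching that level; inconclusive = mean inhibition reaches 70% but some replicates fall short; inactive = mean inhibition below 70%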
#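 incubation = readout 5 min after mixing, signal stable up to 60 min | system = S100A4 monomer protein | buffer or medium = HEPES pH 7.2 with CaCl2, KCl, NaCl, DTT, Triton | benchmarks = neutral control DMSO, positive control TFP | also added = fluorescent myosin IIA peptide, 5 nM | compound dosing = one concentration per compound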
# ERAP1 HTS inh: human ERAP1 aminopeptidase inhibitors, primary screen, biochemical, single point, plate reader | Endoplasmic reticulum aminopeptidase 1 (Homo sapiens), Q9NZ08 | recombinant ERAP1, Leu-AMC fluorescence, 60 min | inhibition, % at 10.7 µM | hit rate 0.15% among 340,000 | AID 652197, 2013;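 active = mean replicate inhibition of at least 30%, or all replicates individually reaching that 30% level; inactive = mean below 30% and not every replicate reaching it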
# PDI inh: inhibitors of human PDI, primary screen, biochemical, turbidity, single point, plate reader | Protein disulfide-isomerase (Homo sapiens), P07237 | PDI insulin aggregation turbidity, A650, 90 min | inhibition, % at 10 µM | hit rate 0.052% among 350,000 | AID 588391, 2011;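 active = mean inhibition across replicates of 30% or more, whatever share of single replicates reach that level; inconclusive = mean inhibition below 30% while every single replicate reaches 30%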
# ERp5 inh: inhibitors of ERp5-driven insulin aggregation, primary screen, biochemical, turbidity, absorbance 650 nm, single point; Protein disulfide-isomerase A6 (Homo sapiens), Q15084; 90 min; inhibition, % at 9.99 µM; hit rate 0.05% among 350,000; AID 651711, 2012;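 active = mean replicate inhibition above about 25%, with every replicate also reaching it, limit read from the data, passing the limit was not always enough; inconclusive = only one of those two criteria met; inactive = neither criterion met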
# Target sequence (Q15084 whole entry, looked up): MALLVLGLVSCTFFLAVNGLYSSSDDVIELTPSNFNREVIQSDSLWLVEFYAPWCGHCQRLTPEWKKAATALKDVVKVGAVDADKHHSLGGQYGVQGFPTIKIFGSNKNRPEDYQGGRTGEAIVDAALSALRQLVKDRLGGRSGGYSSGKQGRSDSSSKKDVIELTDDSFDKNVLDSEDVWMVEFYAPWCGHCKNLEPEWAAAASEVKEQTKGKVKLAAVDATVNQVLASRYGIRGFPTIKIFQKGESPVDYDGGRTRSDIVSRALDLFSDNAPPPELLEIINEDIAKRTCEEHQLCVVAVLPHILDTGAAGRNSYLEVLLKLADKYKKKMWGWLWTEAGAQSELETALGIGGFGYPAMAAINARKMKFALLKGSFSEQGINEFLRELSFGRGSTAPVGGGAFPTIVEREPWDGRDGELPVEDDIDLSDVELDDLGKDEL
# A number is an active result; . = inactive; ? = inconclusive; / = no result given. Only a selection was taken, and hits are over-represented in it overall.
SMILES,FGF22 binding,S100A4 inh HTS,ERAP1 HTS inh,PDI inh,ERp5 inh
OC(c1ccc(F)cc1)c1ncc(-c2ccccc2F)[nH]1 (configuration not stated),.,.,.,.,.
COc1ccc(CNCC(=O)Nc2cc(C)nn2-c2nc(C)cc(C)n2)cc1OC,44,.,.,/,.
CCC1(CC)NC(=O)N(CC(=O)OC(C)C(=O)Nc2ccc(S(N)(=O)=O)cc2)C1=O (configuration not stated),.,.,.,.,.
COc1cccc(NC(=O)N[C@@H]2C=C[C@@H](CC(=O)N3CCN(C)CC3)O[C@@H]2CO)c1,/,86,.,/,.
O=C(NCc1ccccc1)NC(O)C(Cl)(Cl)Cl (configuration not stated),44,.,.,.,.
O=C(c1cc2cc(C(F)(F)F)ccc2s1)N1CCOCC1,.,.,.,.,.
COc1ccccc1NC(=O)Nc1ccc(Cc2ccncc2)cc1,43.5,.,.,.,.
Clc1ccc(-c2cnc3ccccc3n2)cc1,/,/,/,.,/
COc1ccc(NC(=O)Nc2cccc3c2O[C@H](CN(C)Cc2ccc4c(c2)OCO4)[C@@H](C)CN([C@H](C)CO)C3=O)cc1,.,.,.,/,.
CCOc1cc(C(=O)OCC(=O)Nc2cc(C)on2)ccc1OCC(C)C,44,.,.,.,.
COc1ccc(-c2[nH]ncc2CN2CCCN(c3ccccc3)CC2)c(F)c1,/,.,.,.,.
COc1ccc(N(CC(=O)Nc2cccnc2)S(C)(=O)=O)cc1,43,.,.,.,.
CC(=O)c1ccc(NC(=O)c2cc(Cl)nc3ccccc23)cc1,43.4,.,.,?,.
O=C1c2ccccc2C(=O)C1c1ccncc1,/,/,/,.,/
Cc1cc(C(=O)N/N=C2\CC(=O)CC(C)(C)C2)c2ccccc2n1,43,.,.,.,.
O=C(Nc1ccccc1)Nc1ccc(F)cc1F,43,.,.,.,.
O=C(c1cc2cc([N+](=O)[O-])ccc2oc1=O)N1CCOCC1,43,.,.,.,.
Cc1ccc(-c2ccc3c(c2)O[C@@H](CN(C)C(=O)Nc2ccc(C(F)(F)F)cc2)[C@@H](C)CN([C@@H](C)CO)S3(=O)=O)cc1,.,.,.,/,.
O=C(O)CCCNC(=O)/C=C/c1ccco1,44,.,.,.,.
O=C1N=c2ccccc2=C1c1sc(NS(=O)(=O)Cc2ccccc2)nc1O,1.3,.,.,.,.
COc1cc2c3c(c1OC)C1(C=CC(=O)C=C1)CC3N(C(C)=O)CC2 (configuration not stated),.,.,.,.,.
O=C1CN(C(=O)COC(=O)CNS(=O)(=O)c2ccccc2)c2ccccc2N1,43,.,.,.,.
C[C@H]1CN([C@@H](C)CO)C(=O)Cc2cc(NC(=O)c3ccncc3)ccc2O[C@H]1CN(C)S(=O)(=O)c1cn(C)cn1,.,.,.,/,74
Cc1cc(C)n(C(=O)CNC(=O)c2cccc(Cl)c2)n1,.,.,.,.,.
COc1ccc(CN(C)C[C@@H]2Oc3ccc(NC(=O)Cc4ccccc4)cc3CC(=O)N([C@@H](C)CO)C[C@H]2C)cc1,.,84,.,/,.
SMILES,FGF22 binding,S100A4 inh HTS,ERAP1 HTS inh,PDI inh,ERp5 inh
O=C(O)c1cc(N2N=C(C(F)(F)F)/C(=C/C=C/c3ccco3)C2=O)ccc1Cl,/,.,33,.,.
Cc1cc(N2CCOCC2)nc(N2CCOCC2)n1,43,.,.,.,.
N#Cc1ccccc1OCC(=O)OCC(=O)NC1CCCC1,.,.,.,.,.
COc1cccc(C(=O)NCC(=O)N/N=C/c2cccc(OC(=O)c3ccc([N+](=O)[O-])cc3)c2)c1,43,.,.,.,.
Cc1ccc(C)c(SCC(=O)OCC(=O)NCc2ccccc2)c1,44,.,.,.,.
C[C@@H]1CN([C@@H](C)CO)C(=O)c2cc(NC(=O)c3ccncc3)ccc2O[C@H]1CN(C)S(=O)(=O)c1cn(C)cn1,.,.,.,/,.
CCC(=O)N1CCN(c2ccc(NC(=O)c3ccc(Br)o3)cc2)CC1,44,.,.,.,.
N/C(CC(=O)NCCOc1ccccc1)=N\O,/,/,/,.,/
O=C(Nc1ccc2c(c1)OCO2)N[C@@H]1CC[C@@H](CCNC(=O)C2CCCC2)O[C@H]1CO,.,90,.,/,.
CN(C)C(=O)C[C@H]1CC[C@H]2[C@@H](COC[C@H](O)CN2C(=O)C2CCOCC2)O1,.,.,.,/,.
COc1cccc(C2NC(=S)NC(C)=C2C(=O)c2ccccc2)c1OC (configuration not stated),43.2,.,.,.,.
C[C@H]1CN([C@@H](C)CO)C(=O)c2cccc(NC(=O)C3CC3)c2O[C@@H]1CN(C)Cc1ccc2c(c1)OCO2,.,122.4,.,/,.
COc1cc(OC)cc(C(=O)NCC2CCN(C(=O)C(=O)c3cc4ccccc4o3)CC2)c1,.,.,.,/,.
CC(=O)N1CCOc2cc(S(=O)(=O)NC(C)c3ccccc3)c(Cl)cc21 (configuration not stated),.,.,.,/,.
COc1ccccc1C/C(N)=N/OC(=O)c1cccs1,.,.,.,.,.
COc1ccccc1C/C(N)=N/OC(=O)/C=C/c1ccccc1,43.3,.,.,.,.
CCC(=O)N1CC2(C1)CN(S(C)(=O)=O)[C@H](CO)c1c2c2ccc(OC)cc2n1C,.,.,.,/,.
Cc1ccc(S(=O)(=O)N(C)c2ccc(OCC(=O)Nc3ccc(S(C)(=O)=O)cc3)cc2)cc1,.,.,.,.,.
C[C@@H]1CN([C@@H](C)CO)C(=O)c2cccc(NC(=O)c3ccc(-c4nccs4)cc3)c2O[C@@H]1CN(C)C(=O)Nc1ccc(C(F)(F)F)cc1,1.4,.,.,/,.
CC(C)(C)OC(=O)NCCCCCc1cn([C@@H](CO)C(=O)NCCCCCCCCCCC(=O)N2CCN(C(=O)OC(C)(C)C)CC2)nn1,1.3,.,.,.,.
COc1cc(OC)c(C(=O)OCC(=O)NC2CCCCCCC2)cc1OC,.,.,.,.,.
CC(C)[C@H](NC(=O)OCc1ccccc1)C(=O)OCC(=O)NCc1ccco1,43.1,.,.,.,.
Cc1ccc(N(C)S(=O)(=O)c2cccc(C(=O)Nc3ccc(N4CCOCC4)cc3)c2)cc1,.,.,.,.,.
CC(=O)c1cccc(NC(=O)CO/N=C2/CCCc3nonc32)c1,.,.,.,.,.

# Assay outcomes from PubChem.
